STEP block: STEP phosphatase inhibitors, primary screen, biochemical, fluorescence intensity, uHTS | 360,000 tested, 0.25% active | inhibition, % at 20 µM | recombinant STEP, OMFP fluorogenic substrate | AID 588621, 2011;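 active means inhibition at 20 µM, scaled per plate between control wells, above about 37%, limit read from the data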;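 further: 0% = DMSO with enzyme and substrate and 100% = substrate only without enzyme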
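Test system: STEP tyrosine phosphatase / Reagent: OMFP at 25 µM / Doses: 20 µM, 1% DMSO / Read-out: percent inhibition scaled to no-enzyme and uninhibited-enzyme controls, plate-pattern corrected / Detection: FITC-channel fluorescence of OMFP product / Medium: Bis-Tris buffer pH 6.0, 2.5 mM DTT, 0.005% Tween 20 / Schedule: 20 min at room temperature, dark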
SUMO1 PPI mod: modulators of SUMO1 protein-protein interactions, primary screen, biochemical, uHTS; SUMO1 binding to a labelled peptide, TR-FRET, 1 h; 360,000 tested, 0.33% active; AID 602429, 2012; inhibition, % at 20 µM; in the data active means inhibition above about 37%
Target sequence (P63165 whole entry, looked up): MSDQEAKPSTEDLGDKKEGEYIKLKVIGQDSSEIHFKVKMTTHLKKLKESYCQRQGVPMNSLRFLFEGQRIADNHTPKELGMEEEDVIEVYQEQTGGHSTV
DNMT1 block: human DNMT1 methyltransferase inhibitors, primary screen, biochemical, molecular beacon, fluorescence, HinP1I cleavage, uHTS. inhibition (reported as % activation of signal), % at 10 µM. 360,000 tested, 0.83% active; in the data active means inhibition above about 50%
LMPTP block: LMPTP phosphatase inhibitors, primary screen, biochemical, fluorescence intensity, uHTS. Low molecular weight phosphotyrosine protein phosphatase (Homo sapiens), P24666. recombinant LMPTP-A, OMFP fluorogenic substrate. inhibition, % at 20 µM. 360,000 tested, 0.22% active;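 active means compounds that cut the enzyme signal by at least half of the control window in the single-dose screen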;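 further: plate controls were DMSO wells with enzyme plus substrate for no effect and substrate without enzyme for full effect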
Target sequence (P24666 whole entry, looked up): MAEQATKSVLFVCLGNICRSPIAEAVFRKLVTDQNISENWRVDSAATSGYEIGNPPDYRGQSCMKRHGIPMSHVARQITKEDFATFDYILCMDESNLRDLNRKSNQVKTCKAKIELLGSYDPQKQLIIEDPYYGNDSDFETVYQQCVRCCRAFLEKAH
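test system = LMPTP-A | amount = 0.625 nM LMPTP-A final | reagent = fluorogenic phosphatase substrate OMFP at 400 µM final | incubation = 50 min at room temperature | benchmarks = no-enzyme low control, uninhibited high control | medium = Bis-Tris pH 6.0, DTT, detergent | signal = fluorescence intensity of OMFP turnover product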
Scp-1 inhibitor: Scp-1 phosphatase inhibitors, primary screen, biochemical, colorimetric, uHTS; Carboxy-terminal domain RNA polymerase II polypeptide A small phosphatase 1 (Homo …; Recombinant Scp1, phosphopeptide, malachite green phosphate absorbance; inhibition, % at 20 µM; 340,000 tested, 0.88% active; AID 493091, 2011;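 active means inhibition above about 50% at 20 µM, limit read from the data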;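 further: plate controls were DMSO wells with enzyme for no effect and wells lacking enzyme for full effect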
Target sequence (Q9GZU7 76-261 limits assumed): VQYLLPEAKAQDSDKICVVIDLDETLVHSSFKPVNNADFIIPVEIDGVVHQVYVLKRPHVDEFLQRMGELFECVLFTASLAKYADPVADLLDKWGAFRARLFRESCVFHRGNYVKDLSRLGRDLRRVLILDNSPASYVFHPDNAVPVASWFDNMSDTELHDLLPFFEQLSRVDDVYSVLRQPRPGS
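System: truncated SCP-1 phosphatase (76-261aa); medium: Tris acetate buffer pH 5.5 with MgCl2 and Tween-20; incubation: 45 min room-temperature reaction, 5 min colour, 30 min stabiliser; compound: single 20 µM dose, 1% DMSO; reagent: Phosphorylated 17-residue peptide substrate; read-out: % inhibition at 20 µM; technique: colorimetric free-phosphate detection, absorbance 630 nm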
Scp1 confirm: Scp-1 phosphatase inhibitors, retest, confirmation, biochemical, colorimetric, single concentration; shares compounds with Scp-1 inhibitor; recombinant SCP-1 catalytic domain, phosphate release, malachite green absorbance; inhibition, % at 20 µM; 2,500 tested, 61% active; AID 540281, 2011;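 further: plate controls were DMSO with enzyme for no effect and buffer wells lacking enzyme for full effect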
MG interference: colorimetric readout interference by compounds, confirmation, artefact control for Scp-1 inhibitor project, biochemical, single concentration. apparent inhibition (interference), % at 20 µM. Colorimetric interference counterscreen, malachite green absorbance 630 nm. AID 540313, 2011. 2,500 tested, under 10 active. shares compounds with Scp-1 inhibitor;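 further: compounds added after enzyme reaction finished so only phosphate colour detection is probed; plate controls were DMSO wells with completed Scp-1 reaction for no effect and substrate wells lacking enzyme for full effect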
Scp-1 Tm shift: Scp-1 binding by thermal shift, confirmation, orthogonal assay for Scp-1 inhibitor project, biophysical, differential scanning fluorimetry; shares compounds with Scp-1 inhibitor; Recombinant SCP1, Sypro Orange thermal shift Tm; thermal shift relative to vanadate control, % at 40 µM; 1,500 tested, 25% active; AID 540329, 2011;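 active means substances whose mean melting-temperature shift, as a percentage of the reference inhibitor's shift, reaches about 5.3%, limit read from the data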;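 further: 0% = Tm of DMSO wells and 100% = Tm with sodium orthovanadate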
Numbers without * were called inactive; · = not tested or not shown. This is a sample that favours compounds with a hit; in the whole collection about 1.7% have one here.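 How the source made its calls, unless noted: active means inhibition of at least 30% at 20 µM; inactive means the rest.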

SMILES	STEP block	SUMO1 PPI mod	DNMT1 block	LMPTP block	Scp-1 inhibitor	Scp1 confirm	MG interference	others
COc1ccccc1-n1cnc2c(c1=O)c1nc3ccccc3nc1n2-c1ccc(C)c(C)c1	16.6	1.4	24.4	6.9	96.5*	66.9*	-6.2	Scp-1 Tm shift=-8.2
COc1ccc(CCN2CC(C(=O)OC(C)C(=O)Nc3cccc(Cl)c3)CC2=O)cc1OC (centres undefined)	-4.7	-2.0	2.0	-1.0	-10.7	-16.2	-14.2
Cc1sc(NC(=O)CSc2nnc(-c3ccccc3)o2)c(C#N)c1C	1.9	2.9	2.1	0.3	-6.9	·	·
Cc1ccc2cc(C)c3nnc(SCC(=O)NCc4ccco4)n3c2c1	2.1	11.5	20.0	0.5	78.1*	56.6*	-14.2	Scp-1 Tm shift=-16.0
N#CCSc1ncnc2sc3c(c12)CCC3	0.6	18.9	48.3	34.1	68.1*	0.2	-22.8
CCC(CO)Oc1cc(NC(=O)c2ccccc2N)c2ncn(C(C)C)c2c1 (centres undefined)	-3.3	6.4	-7.4	-1.2	0.6	·	·
CC(C)OC(=O)CC1C(=O)NCCN1C(=S)NC(=O)CCc1ccccc1 (centres undefined)	-2.3	2.0	4.0	-0.6	-6.5	-15.7	-16.2
O=C(Nc1cccc(Cl)c1N1CCCC1)c1cccc(-c2cc3ccccc3oc2=O)c1	3.3	-6.8	-1.5	2.3	-5.6	·	·
COC(=O)[C@@H](CC(C)C)N(Cc1ccccc1)S(=O)(=O)N(Cc1ccccc1)[C@@H](CC(C)C)C(=O)OC	3.0	4.1	10.6	2.3	-0.3	·	·
COc1ccc(C2=Nc3ccccc3NC(=O)C2N(Cc2ccccc2)C(=O)C2=NNC(=O)CC2)cc1 (centres undefined)	3.9	-5.5	-7.2	-0.4	·	·	·
CCCCc1ccc(NC(=O)CSc2nc(=O)n(CCCN3CCOCC3)c3c2CCC3)cc1	1.7	6.3	-2.0	-0.7	-0.6	·	·
Fc1ccc(Nc2ncnc3sccc23)cc1	-0.6	4.6	1.3	1.7	-1.4	·	·
O=C(O)CCNc1nc(-c2ccccc2)nc2ccccc12	-2.6	9.2	2.9	20.6	-10.4	·	·
COc1ccc(OC)c(/C=N/N(CCC#N)C2=NS(=O)(=O)c3ccccc32)c1	-1.8	2.0	-3.6	-0.5	76.3*	-14.8	-15.6
COCCn1nnnc1C(C(C)C)N1CCSCC1 (centres undefined)	-1.0	-1.7	1.5	-1.5	67.0*	-5.3	-11.8
COC(=O)c1ccccc1NC(=O)CSc1nc(N)cc(=O)[nH]1	2.8	6.4	47.4	1.5	56.7*	34.5*	-17.0	Scp-1 Tm shift=-0.2
COc1cccc(C(NC(C)=O)c2nc(-c3cccs3)cs2)c1 (centres undefined)	1.2	-10.8	2.4	-0.5	·	·	·
COC(=O)C1=C(C(=O)OC)C2(OC1c1ccccc1C)C(=O)c1ccccc1C2=O (centres undefined)	1.5	-4.9	-1.8	1.7	56.4*	-9.9	-6.8
CC(=O)c1ccc(NC(=O)CCc2nc3sc4c(c3c(=O)[nH]2)CCCC4)cc1	4.2	-1.3	17.4	8.4	51.8*	65.1*	-21.3	Scp-1 Tm shift=-0.2
CCCc1n(CC(O)COC2CCCCC2)c2ccccc2[n+]1C (centres undefined)	1.2	1.5	-1.1	-0.9	100.3*	76.7*	-6.8	Scp-1 Tm shift=-22.5
C/C(=N\NC(=O)c1cc(Br)ccc1O)c1cccc(NC(=O)c2ccccc2F)c1	9.0	15.3	1.8	3.9	86.1*	78.9*	-12.6	Scp-1 Tm shift=5.8*
COc1cccc2cc(C(=O)Nc3ccc(F)cc3)c(=Nc3ccc(C(=O)O)cc3)oc12	-2.1	22.4	10.2	34.6	102.1*	23.5	-17.3
CC(=O)OCC1=C(C(=O)OC(C)(C)C)N2C(=O)[C@@H](NC(=O)Cc3ccccc3)[C@H]2SC1	3.4	2.8	8.1	-1.0	91.2*	70.0*	-19.5	Scp-1 Tm shift=8.8*
Cc1cccc([N+](=O)[O-])c1NC(=O)CSc1nnc2ccccn12	2.7	-10.4	-1.0	-0.6	2.3	·	·
COc1ccc(C)cc1NC(=O)c1ccc2c(=O)n3c(nc2c1)CCCCC3	-0.1	-1.5	-1.4	1.4	56.4*	2.6	-0.8
SMILES	STEP block	SUMO1 PPI mod	DNMT1 block	LMPTP block	Scp-1 inhibitor	Scp1 confirm	MG interference	others
CCCNC(=O)c1ccc2c(=O)n(Cc3ccco3)c(=S)[nH]c2c1	0.9	5.2	1.1	-0.1	-3.5	·	·
COCCNC(=O)C1Cc2cc(S(=O)(=O)N3CCCC3)ccc2N1C(C)=O (centres undefined)	-0.3	-2.8	-0.4	-1.2	1.8	·	·
COc1ccc(CNC(=O)C2CCCN(S(=O)(=O)N3CCC(C)CC3)C2)c(OC)c1 (centres undefined)	-1.3	-3.9	-2.8	0.7	69.5*	-13.9	-14.5
O=C(CN1C(=O)CNC1=O)Nc1cc(Cl)cc(Cl)c1	0.9	3.3	-0.5	-1.5	10.6	·	·
CC(Oc1cccc([N+](=O)[O-])c1)C(=O)NCCC1=CCCCC1 (centres undefined)	1.0	-18.0	-5.2	-0.4	59.0*	-12.8	-13.6
CC1C(C#N)=C(N)OC2=C1C(=O)CC(c1ccccc1)C2 (centres undefined)	1.7	-2.9	-1.2	-0.5	55.4*	-13.7	-9.3
Cc1ccc(S(=O)(=O)N(C)C)cc1NC(=O)c1cc(-c2ccco2)nc2ccccc12	-3.5	-7.0	6.3	1.7	18.5	·	·
COc1cccc(C(=O)c2cn(CC(=O)NCc3ccco3)c3nc(C)ccc3c2=O)c1	-1.1	11.0	14.0	11.8	62.1*	66.3*	-7.9	Scp-1 Tm shift=-11.5
CC(C)NC(=O)c1cc2c(-c3ccc(Cl)cc3)nn(C)c2s1	2.3	-1.0	4.7	-0.4	-15.2	·	·
Cc1ccc(C(=O)NNC(=O)c2ccc3ccccc3c2O)cc1	11.3	1.6	-1.5	1.1	75.0*	56.3*	-26.2	Scp-1 Tm shift=2.2
COCCOC(=O)c1[nH]c2c(c1C)C(=O)CC(c1ccc(F)cc1)C2 (centres undefined)	-0.1	0.8	0.0	-0.4	-6.9	·	·
COc1ccc(CCNC(=O)c2ccc3c(=O)n(Cc4ccco4)c(=S)[nH]c3c2)cc1OC	3.9	10.7	-7.1	3.5	58.2*	-14.1	-16.7
CCn1c(CNC(=O)c2cccs2)n[nH]c1=S	-1.6	-1.0	-1.9	-8.2	-7.6	·	·
O=C(NCc1ccccc1)c1cc(C2CCCCN2S(=O)(=O)c2cccc3cccnc23)on1 (centres undefined)	0.0	3.2	-0.7	-1.3	·	·	·
